What is called pIC50 is −log10 of the IC50, conventionally taken in molar units. Read a low pIC50 as a large IC50.

Assay [1] deals with D(1A) dopamine receptor (Rattus norvegicus) (UniProt P18901). Description: The percentage stimulation of adenylate cyclase activity of compound was measured on dopamine receptor D1 of Rat Striatum at 0.01 uM. It counts as functional.
Assay [2] has the same target. Description: The percentage stimulation of adenylate cyclase activity of compound was measured on dopamine receptor D1 of Rat Striatum at 0.1 uM. It counts as functional.
Assay [3] has the same target. Description: Percent stimulation of adenylate cyclase activity at dopamine receptor D1 of Rat Striatum at 1 uM. It counts as functional. The note with it: values are per cent of control.
Assay [4] deals with D(2) dopamine receptor (Rattus norvegicus) (UniProt P61169). Description: The percentage inhibition of adenylate cyclase activity of compound was measured on dopamine receptor D2 of Rat Striatum at 0.1 micro M. The note with it: values are per cent of control. The method, boiled down:
(§1)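 D-2 inhibition of basal adenylate cyclase in rat striatal synaptic membranes, 20-30 μg protein. Medium: Tris-HCl pH 7.4, 100 mM NaCl, 0.5 mM ATP, 50 μM GTP, IBMX, [α-32P]ATP, with 0.1 μM SCH 23390 present to block D-1. Incubation 20 min at 25 °C, followed by double-column cAMP isolation. Activity is given as % of basal, quadruplicates, three experiments.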

For assay [5] the target is unchanged. Description: The percentage inhibition of adenylate cyclase activity of compound was measured on dopamine receptor D2 of Rat Striatum at 1 micro M. The note with it: values are per cent of control. The method, boiled down:
as §1

For assay [6] the target is unchanged. Description: The percentage inhibition of adenylate cyclase activity of compound was measured on dopamine receptor D2 of Rat Striatum at 10 micro M. The note with it: values are per cent of control. The method, boiled down: as §1
For assay [7] the target is unchanged. Description: The percentage inhibition of adenylate cyclase activity of compound was measured on dopamine receptor D2 of Rat Striatum at 0.01 micro M. Conditions: values are per cent of control. The method, boiled down:
as §1

Assay [8] deals with D(1A) dopamine receptor (Rattus norvegicus) (UniProt P18901). Description: Selectivity index of D1 receptor to that of D2 receptor was determined. The method, boiled down:
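Index equals IC50 at D-1 ([3H]SCH 23390 binding) divided by IC50 at D-2 ([3H]spiperone binding), both measured in rat striatal membrane competition assays.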

The target in the next assay is D(2) dopamine receptor (Rattus norvegicus, UniProt P61169). Description: Inhibitory activity against [3H]spiperone in Rat Striatal membrane. The class given is cell membranes.
Assay [9] has as its target D(1A) dopamine receptor (Rattus norvegicus) (UniProt P18901). Description: The percentage stimulation of adenylate cyclase activity of compound was measured on dopamine receptor D1 of Rat Striatum at 10 uM. It counts as functional. The note with it: values are per cent of control.
Assay [10] has as its target T1, D(1A) dopamine receptor (Rattus norvegicus, UniProt P18901). Description: (§2) Inhibitory activity against [3H]-SCH- 23390 in Rat Striatal membrane. It counts as cell membranes.
For assay [11], the target named is T1, D(1A) dopamine receptor. The description is as §2. The class given is cell membranes. The method, boiled down:
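Competition binding on rat striatal membranes. The D-1 site was labelled with [3H]SCH 23390 and the D-2 site with [3H]spiperone. IC50 is the concentration giving half-maximal inhibition of binding, reported as mean ± SEM.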
This is another data set of the same source.

The target in assay [12] is D(1A) dopamine receptor (Rattus norvegicus) (UniProt P18901). Description: The percentage stimulation of adenylate cyclase activity of compound was measured on dopamine receptor D1 of Rat Striatum at 0.1uM. It counts as functional.

pIC50: −log10 of the molar value.

Sequence of D(1A) dopamine receptor (Rattus norvegicus) (P18901 whole entry): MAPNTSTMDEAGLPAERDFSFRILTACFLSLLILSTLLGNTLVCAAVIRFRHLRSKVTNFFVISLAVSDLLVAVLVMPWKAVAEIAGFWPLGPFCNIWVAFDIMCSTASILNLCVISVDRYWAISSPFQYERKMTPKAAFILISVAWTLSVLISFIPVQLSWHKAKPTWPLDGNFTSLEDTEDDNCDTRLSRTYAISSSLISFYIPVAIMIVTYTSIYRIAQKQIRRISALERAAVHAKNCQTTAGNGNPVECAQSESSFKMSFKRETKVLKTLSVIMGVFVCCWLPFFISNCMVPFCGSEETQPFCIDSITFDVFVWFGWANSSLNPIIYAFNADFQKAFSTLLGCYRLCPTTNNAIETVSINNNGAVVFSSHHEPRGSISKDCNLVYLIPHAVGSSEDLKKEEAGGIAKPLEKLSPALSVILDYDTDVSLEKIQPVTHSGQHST
T1 sequence (P18901 whole entry): as above
Sequence of D(2) dopamine receptor (Rattus norvegicus) (P61169 whole entry): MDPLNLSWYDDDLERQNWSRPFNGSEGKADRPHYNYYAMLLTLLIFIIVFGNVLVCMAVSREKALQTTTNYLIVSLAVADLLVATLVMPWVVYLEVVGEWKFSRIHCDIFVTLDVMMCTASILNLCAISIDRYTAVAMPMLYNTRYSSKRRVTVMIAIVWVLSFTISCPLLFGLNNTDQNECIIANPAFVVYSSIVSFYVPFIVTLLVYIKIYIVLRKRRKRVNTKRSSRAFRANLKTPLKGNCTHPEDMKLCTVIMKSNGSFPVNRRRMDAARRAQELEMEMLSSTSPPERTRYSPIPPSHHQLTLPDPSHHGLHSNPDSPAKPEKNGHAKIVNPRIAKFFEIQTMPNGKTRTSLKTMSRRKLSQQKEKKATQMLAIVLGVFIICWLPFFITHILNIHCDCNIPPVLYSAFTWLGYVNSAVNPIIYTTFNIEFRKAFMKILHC
Sequence of D(2) dopamine receptor (P61169 whole entry): as above

In the case of `NCCc1ccc(O)c(O)c1`, the results for the stimulation in [1] and in [2] were 104% and 113%, respectively. Moreover, the residual activity in [3] worked out at 110%; in assay [4], 92%; in [5], 87%; in [6] it was 83%; in assay [7], 95%.
As for `Br.NCCc1ccc(Cl)c(O)c1`, the Ratio in assay [8] came out at 0.96. Besides, the stimulation in assay [2] was determined as 98%. Moreover, the pIC50 is 4.58 at D(2) dopamine receptor and 4.60 against D(1A) dopamine receptor [10]. Besides, the residual activity was 95% in assay [3]; 90% in assay [4]; 87% in [5]; 105% in assay [9]; 84% in [6]; 101% in assay [7].
As to `CCCN(CCc1ccc(O)cc1)CCc1ccc(Cl)c(O)c1`, the residual activity came to 126% in assay [1] (values are per cent of control); 130% in [2] (values are per cent of control); 136% in [3]; 81% in assay [4]; 74% in [5]; 136% in assay [9]. Further, the residual activity was determined as 74% in assay [6] and 92% in assay [7]. For the same compound, the Ratio in assay [8] is 20.1. Moreover, the pIC50 against D(2) dopamine receptor is 6.05; against D(1A) dopamine receptor [11], 4.74.
For the compound `CCCN(CCc1cccc(O)c1)CCc1ccc(Cl)c(O)c1`, the stimulation in [1] stood at 103%; in assay [2], 116%. Further, in [8], the Ratio amounted to 15.3. In addition, the pIC50 is 6.14 against D(2) dopamine receptor and 4.95 against D(1A) dopamine receptor [10]. Also, the residual activity in assay [3] came to 125%; in assay [4] it was 91%; in assay [5], 83%; in assay [9], 128%; in assay [6], 81%; in assay [7] it was 94%.
`CCCN(CCc1ccccc1)CCc1cccc(O)c1`: the Ratio in assay [8] was 124. For the same compound, the negative-log IC50 (pIC50) against D(2) dopamine receptor was 6.12; against D(1A) dopamine receptor [10], 4.03. In addition, the figures for the residual activity in assay [4], in assay [5] and in assay [6] were 95%, 86% and 84%, respectively.
`Br.CCCN(CCC)CCc1ccc(Cl)c(O)c1`: in assay [8], the Ratio turned out to be 3.93. In assay [2], this compound registered a stimulation of 101%. The pIC50 against D(2) dopamine receptor is 4.89; at D(1A) dopamine receptor [10], 4.29. The residual activity stood at 105% in assay [3]; 88% in assay [4]; 90% in [5]; 115% in [9]; 86% in assay [6]; 96% in [7].
In the case of `CCCN(CCc1ccccc1)CCc1ccc(Cl)c(O)c1`, the values for the stimulation in [1] and in [2] were 104% and 113%, respectively. For the same compound, the Ratio in assay [8] turned out to be 17.6. Also, the figures for the pIC50 against D(2) dopamine receptor and on D(1A) dopamine receptor [10] were 5.86 and 4.61, respectively. Besides, the residual activity is 118% in assay [3]; 86% in [4]; 78% in assay [5]; 128% in [9]; 76% in assay [6]; 93% in [7].
On to `Br.CCCN(CCCc1ccc(O)cc1)CCc1ccc(Cl)c(O)c1`, for which the Ratio in assay [8] is 19.9. Also, the results for the pIC50 against D(2) dopamine receptor and against D(1A) dopamine receptor [10] were 6.07 and 4.77, respectively. Besides, the residual activity is 100% in assay [3]; 86% in assay [4]; 82% in assay [5]; 110% in [9]; 96.4% in assay [7]. The same compound showed a stimulation in [12] of 101%.
